Assay results: the EternaBench riboswitch data

Test system: MS2 coat protein
Assay: apparent Kd, MS2 coat protein; higher = weaker binding; RNA-MaP array; FMN 200 µM where present
Procedure, shortened: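 Green signal from SNAP-549-labelled MS2 coat protein was normalised to red-channel RNA signal and to the median Fmax of control clusters. The protein was titrated from 0.7 or 1.5 nM, doubling to 3 µM, without and then with constant ligand, over designs transcribed by stalled E. coli RNA polymerase on Illumina sequencing-chip clusters, in 100 mM Tris-HCl pH 7.5, 80 mM KCl, 4 mM MgCl2, BSA, DTT, yeast tRNA and Tween-20. The apparent Kd is the median of filtered per-cluster binding-curve fits.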

[1] = designed as: OFF switch for flavin mononucleotide, no ligand
[2] = ligand present: flavin mononucleotide, designed as: OFF switch for flavin mononucleotide
[3] = designed as: ON switch for flavin mononucleotide, no ligand
[4] = ligand present: flavin mononucleotide, designed as: ON switch for flavin mononucleotide

| Sequence | apparent Kd [1] [nM] | apparent Kd [2] [nM] | apparent Kd [3] [nM] | apparent Kd [4] [nM] |
| --- | --- | --- | --- | --- |
| CCUCUACAUGAGGAUCACCCAUGUGAGGAUAUAAGAUUGCGGAUUCCGCACUACGGUCUUAGAAGGCGCGUGGA | 19 | 38.1 |  |  |
| CCUCUACAUGAGGAUCACCCAUGUGAGGAUAUCAAAGCCAGAGCGGCGCUCUGGCCCAUGAGAAGGUGCAUGGA | 25.9 | 133 |  |  |
| CCUGCACAUGAGGAUCACCCAUGUCAGGAUAUCUCGCCGUCGGCUUGCCGACGGUAUUAGAGAAGGGACAAGGG | 23.4 | 29 |  |  |
| CCUGCACAUGAGGAUCACCCAUGUUAGGAUAUCUCGCCGUCGGCUUGCCGACGGUAUUAGAGAAGGGACAAGGG | 34.7 | 45.5 |  |  |
| CCUGGAUCAUGAGGAUAUGGCACCUUAUUGGUGCCAGAAGGCAUGUCUCUUGACAUGAGGAUCACCCAUGUAAUAAAUUCCAGG |  |  | 1020 | 124 |
| CCUUUUGUAUAAGGAUAUGUAACAAGGUGUAGGCUGGUAGGACUUGCGCUUACAGAAGGUAUACAUGAGGAUCACCCAUGUCGA | 22.2 | 107 |  |  |
| CGAAGUCCGUAGAAGGGUGACAUGAGGAUCACCCAUGUGCGAGCGGAGAGAGUCAGCGGCUCGCCACAGGAUAUACGGAGCACG |  |  | 103 | 29.1 |
| CGACCACAUGAGGAUCACCCAUGUAAGGAUAUAUUGAAUGAGCCGGCGGCAGUAAAAGAUAGAAGGUGCGUGUA | 23.1 | 22 |  |  |
| CGAGACCUCACAGGAUAUGCUGGACUUUGUCCAGCAGAAGGGUGAAAACAUGAGGAUCACCCAUGUAUGGUCUCCAAAUUUAAC |  |  | 175 | 12.9 |
| CGAGAGGCAGGAUAUAGUAUUUGCGACAUGAGGAUCACCCAUGUAUAUACAGUCGCUCCGUUAGAAGGGCCAUUUC | 22.8 | 33.2 |  |  |
| CGAGAUACGCUCGUCCGAAAGGAACAUGAGGAUCACCCAUGUAGAAGGCGAUCCGCAACUCGGAUUGAGGAUAUAUACUGCAGA | 139 | 91.2 |  |  |
| CGAUACAUGAGGGUCUCCCAUGACAUGAGGAUCACCCAUGUGCAGGAUAUACGUGUGAUGGUAUAGUAGAAGGGCAGUCUAUGU | 70.6 | 99.9 |  |  |
| CGAUAGUGUAGUUAUCCGUAGCGAACAUGAGGAUCACCCAUGUAGGAUAUGUUACUAAACUAGUAACAGAAGGGCAUGAGUCUU | 28.6 | 75.6 |  |  |
| CGAUAUAUGAAGGGCGAAAGCCCACAUGAGGAUCACCCAUGUAGAAGGCGAUCCGCAACGCGGAUCGAGGAUAUAUAGUAUACA | 9.48 | 10.4 |  |  |
| CGAUCGUUGCAGAAGGUUAAAUAAUUAUCUACAUGUUUUACAUGAGGAUCACCCAUGUUUAUGUUGAAGGAUAUGCAAGGGUCG | 8.02 | 8.09 |  |  |
| CGAUCGUUGCAGAAGGUUAUUUUUUUAACAAUUCUCUUAACAUGAGGAUCACCCAUGUUUUUGAUGAAGGAUAUGCAAGGGUCG | 5.76 | 5.5 |  |  |
| CGAUGACUGGUGAGGAUAUCGUGUUCGAAAGAACGUGAGAAGGCACAUGAGGAUCACCCAUGUGAUCCUCAUCG | 29.8 | 206 |  |  |
| CGAUGAGUAGGAUAUGCGUCGGAUGCAUCUGCAUGUCACUUACAUGAGGAUCACCCAUGUAGAAGGGCUCGUUC | 19 | 26 |  |  |
| CGAUUAUUGAUCCAUUUUUACAACAUGAGGAUCACCCAUGUGCAGGAUAUCGUGAUUAUUAUCAACGAGAAGGGCAAAUUCACG | 49 | 137 |  |  |
| CGCAAGUAUACAUGAGGAUCACCCAUGUCAGAUAGGGUAAUCAGAAGGUACAAUUAGAGAUAGAGUAAGGAUAUGAAAUUUGCG |  |  | 865 | 314 |
| CGCACUAUACAUGAGGAUCACCCAUGUUAUUAUGAGAUAGUCAGAAGGCAUUGUUAGUGAUAUUAUGAGGAUAUGAAUAGUGCG |  |  | 156 | 89.8 |

| Sequence | apparent Kd [1] [nM] | apparent Kd [2] [nM] | apparent Kd [3] [nM] | apparent Kd [4] [nM] |
| --- | --- | --- | --- | --- |
| CGCAGUACUUAGGUACCACACAUGAGGAUCACCCAUGUAUCACAGGAUAUGCAUGAUAUAUUCAGGCAGAAGGGUGAUCUUACC |  |  | 79.7 | 318 |
| CGCCAUCCCGGUGGCGUGAGGAUACCAGAAGGGACGAUCUCACAUGAGGAUCACCCAUGUUAUAGUCAGGAUAUGGGUUCAUCA |  |  | 88.5 | 12.3 |
| CGCCUGCGUAGAAUUAGCAGCUGACAGGAUAUGACAUGAGGAUCACCCAUGUGAAAUAAGAAGAGUCAGAAGGGUCACGACGCG | 10.8 | 8.77 |  |  |
| CGCGAAAACAUAGGAUAUUGUUACAUGAGGAUCACCCAUGUCAACCAUGUAGCUCGAAUUGUUGACAAGAAGGAUGAGGUCGCG |  |  | 48.3 | 103 |
| CGCGAACAGGUUAACAUGAGGAUCACCCAUGUGGACUCAUGGUAGGAUAUCGGGAAGGAGGAAACCGAGAAGGGCUGGUGAGCC |  |  | 634 | 443 |
| CGCUAAGAUGGGUCUAAUGGAGCAUAGGAUAUGCUUGUACAUGAGGAUCACCCAUGUAAUAUUGUGCAGAAGGGUGCAUUUGCG |  |  | 127 | 61.7 |
| CGCUACUACCAGAAGGACAUGAGGAUCACCCAUGUAGGAUAUGGGUUACAAGUACCAGUGUAGAGAAACUACGCUACAGUAGCG |  |  | 29.8 | 8.3 |
| CGCUACUACCAGAAGGACAUGAGGAUCACCCAUGUAGGAUAUGGGUUACAAGUUCCUGUGUAAAGAAACUACGCUACGUAUGCG |  |  | 715 | 31.7 |
| CGCUAGGAUGGGUCUAAUGGACCACAGGAUAUGCUUGUACAUGAGGAUCACCCAUGUAAUAUUGUGCAGAAGGGUGGAUUCACG |  |  | 54.8 | 8.27 |
| CGCUAGGAUGGGUCUAAUGGACCACAGGAUAUGCUUGUACAUGAGGAUCACCCAUGUAAUAUUGUGCAGAAGGGUGGAUUCGCG |  |  | 76 | 10.9 |
| CGCUAGGAUGGGUCUAAUGGACCUCAGGAUAUGCUUGUACAUGAGGAUCACCCAUGUAAUAUUGUGCAGAAGGGAGGAUCCACG |  |  | 18.9 | 6.56 |
| CGCUGAGCGGUGAGGAUAUCGUGUUCGAAAGAACGUGAGAAGGCACAUGAGGAUCACCCAUGUGAUCCUCAUCG | 17.1 | 28.1 |  |  |
| CGCUGGUGACAGCAUCCAUCAAAACAUGAGGAUCACCCAUGUAGAAGGCUGUACGGUUACCGUACAGAGGAUAUACAAUGAUGC | 15.1 | 28.4 |  |  |
| CGCUGGUGACAGCAUCCAUCAAAACAUGAGGAUCACCCAUGUAGAAGGCUGUACGGUUACCGUACAGAGGAUAUACAAUGAUGG | 7.56 | 9.75 |  |  |
| CGCUGUCUCGCAGGAUAUGCAUUGGAUUACAAUGCAGAAGGGCGAUUACAUGAGGAUCACCCAUGUGUUGACAGUGAAGAAGAU |  |  | 113 | 25.5 |
| CGGAUGUCAGGAUAUACGAACAUGUCGCCAGAUGUCAUGGUACAUGAGGAUCACCCAUGUAGAAGGGAGGUGGU | 160 | 331 |  |  |
| CGGCCGGGUCGAGGAUAUAAGUCUAGGACAUGAGGAUCACCCAUGUAUGUCUUAGAAGGCGACCCGGCCAGCCUGUUACAGGCA |  |  | 31.7 | 7.21 |
| CGGCGCUGUCGAGAGGAUAUGCGGUGACGGACAUGAGGAUCACCCAUGUUAGCGAUAGCGUUACGGUAGAAGGCUCUACAGUCGC |  |  | 76.8 | 15.4 |
| CGGGCCGUCUACAUGAGGAUCACCCAUGUGACGGAAGUAACACAGGAUAUCCUCUAAUUGUAGACGGAGAAGGGUGGCCCGAAU |  |  | 28.9 | 159 |
| CGGGCGGGAGGAUAUGCGUGGAUUGUUCUCGUAUGGUGUCUACAUGAGGAUCACCCAUGUAGAAGGCUUGUUUG | 14.1 | 16.7 |  |  |
